Published values of several laboratories.
Each line is one published result; the experiments were not run side by side.
Effect on: microbial growth

SMILES	organism	technique	strain	time	MIC
Oc1ccc(-c2nc(-c3ccc(Oc4ccccc4CBr)cc3)no2)cc1	Clostridioides difficile	broth dilution	ATCC43255	48 h	8 to 128 µg/mL
CC/C(=C(\c1ccccc1)c1ccc(OCCN(C)C)cc1)c1ccccc1	Saccharomyces cerevisiae	–	–	–	20 to 25 µM
Cc1ccc(C)n1-c1ccc(-c2nnco2)cc1	Saccharomyces cerevisiae	broth dilution	ATCC9763	–	125 µg/mL
O=C(O)COc1cccc(Oc2ccc(-c3noc(-c4ccc(O)cc4)n3)cc2)c1	Clostridioides difficile	broth dilution	–	48 h	50 µg/mL
Oc1ccc(-c2nc(-c3ccc(Oc4ccc(C(F)(F)F)cc4)cc3)no2)cc1F	Clostridioides difficile	broth dilution	ATCC43255	48 h	2 to 4 µg/mL
Cc1ccc(C)n1-c1ccc(C(=O)NNC=O)cc1	Saccharomyces cerevisiae	broth dilution	ATCC9763	–	250 µg/mL
OC(Cn1cncn1)(Cn1cncn1)c1ccc(F)cc1F	Saccharomyces cerevisiae	–	–	–	4 µg/mL
Cc1ccc(C)n1-c1ccc(-c2nnc(-c3ccc(O)cc3)[nH]2)cc1	Saccharomyces cerevisiae	broth dilution	ATCC9763	–	31.2 µg/mL
CC1(C)S[C@@H]2[C@H](NC(=O)[C@H](N)c3ccccc3)C(=O)N2[C@H]1C(=O)O	Shigella sonnei	broth dilution	ATCC25931	–	4 µg/mL
CC(=O)Nc1ccc(-c2nc(-c3ccc(Oc4ccccc4)cc3)no2)cc1	Clostridioides difficile	broth dilution	–	48 h	> 50 µg/mL
Clc1ccccc1C(c1ccccc1)(c1ccccc1)n1ccnc1	Saccharomyces cerevisiae	–	–	–	20 to 25 µM
Cl.NCc1ccc(Oc2ccc(-c3noc(-c4ccc(O)cc4)n3)cc2)cc1	Clostridioides difficile	broth dilution	–	48 h	6 µg/mL
Cc1ncc([N+](=O)[O-])n1CCO	Clostridioides difficile	broth dilution	R20291	–	> 0.5 µg/mL
Cl.Oc1ccc(-c2nc(-c3ccc(Oc4ccc5c(c4)CNCC5)cc3)no2)cc1	Clostridioides difficile	broth dilution	–	48 h	4 µg/mL
Cc1ccc(C)n1-c1ccc(-c2nnc(-c3ccccc3Cl)[nH]2)cc1	Saccharomyces cerevisiae	broth dilution	ATCC9763	–	8 µg/mL
O=[N+]([O-])c1ccc(-c2nc(-c3ccc(Oc4ccccc4)cc3)no2)cc1	Clostridioides difficile	broth dilution	–	48 h	8 µg/mL
Cc1ccc(C)n1-c1ccc(-c2nnc(-c3ccc(N(C)C)cc3)[nH]2)cc1	Saccharomyces cerevisiae	broth dilution	ATCC9763	–	62.5 µg/mL
